Laboratory results as given in publication PMC6108325 (Bioorganic & medicinal chemistry, 2014).
≈ marks a conversion by molar mass, not a printed value. Blank lines part the entries; values can stand above or below the molecule they belong to.

Columns and labels:
MRSA PK = MRSA PK (Staphylococcus aureus, UniProt Q6GG09); experiment: MRSA PK enzyme inhibition assay; type: biochemical, methicillin-resistant Staphylococcus aureus; conditions: for fold more potent than 33c: MRSA PK inhibition relative to 33c; for fold decrease in activity compared to 10a: MRSA PK inhibition relative to 10a
Method in brief: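 His-tagged recombinant MRSA pyruvate kinase construct, prepared as in earlier work. […] IC50 was calculated from a triplicate 15-point titration. Where no IC50 was obtained, % inhibition at the highest concentration tested was reported.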

S. aureus (ATCC29213) = experiment: MIC in absence and presence of efflux inhibitor verapamil; type: cell-based, Staphylococcus aureus
S. aureus ATCC 29213 = experiment: In vitro susceptibility testing; type: cell-based, Staphylococcus aureus
[1] = tested on: S. aureus LAC Δpyk::Erm^R; experiment: Bacterial killing assay, PK-deficient mutant; type: cell-based, Staphylococcus aureus; conditions: 1.6 μM
Wild-type S. aureus LAC = experiment: Bacterial killing assay, wild type; type: cell-based, Staphylococcus aureus; conditions: 1.6 μM, aerobic growth in BHI
MRSA strain MW2 (USA400) = experiment: In vitro susceptibility testing; type: cell-based, methicillin-resistant Staphylococcus aureus; conditions: CAMHB
[2] = Staphylococcus aureus, ATCC29213, absence of verapamil
[3] = Staphylococcus aureus, ATCC29213

Molecule: 2-(4-(1H-Indol-2-yl)-3-nitrophenyl)-6-bromo-1H-indole [33d]
fold more potent than 33c (MRSA PK): 2–3 fold
% Inhibition of MRSA PK (MRSA PK; at 10 μM (Table 4)): 86.2%
IC50 (MRSA PK; triplicate 15-point titration): 1.8 nM

Molecule: 5′,6-Dibromo-1-methyl-1H,2′H-2,2′-biindole [12b]
% inhibition at the highest concentration tested (MRSA PK; @ 10 μM): 25% @ 10 μM

MIC (S. aureus (ATCC29213); [2]): 16 µg/mL
MIC (S. aureus ATCC 29213; [3]): 16 µg/mL (≈ 41 µM)
Molecule: Brc1ccc2cc(-c3cc4ccc(Br)cc4[nH]3)[nH]c2c1 [10b, 6,6′-Dibromo-1H,1′H-2,2′-biindole]

MIC (S. aureus ATCC 29213; [3]): 0.3 µg/mL (≈ 0.769 µM)
Molecule: Brc1ccc2[nH]c(-c3cc4ccc(Br)cc4[nH]3)cc2c1 [10c, 5,6-Bibromo-1H,1′H-2,2′-biiindole]

Molecule: Clc1ccc2[nH]c(-c3cc4ccc(Br)cc4[nH]3)cc2c1 [10d, 6′-Bromo-5-chloro-1H,1′H-2,2′-biindole]
bactericidal effect ([1]; TSB without glucose + 1% sodium pyruvate (TSB-G+P)): unable to kill
bactericidal effect ([1]; aerobic growth in BHI): merely acted statically
bactericidal effect (Wild-type S. aureus LAC): highly bactericidal
MIC (S. aureus ATCC 29213; [3]): 0.3 µg/mL (≈ 0.868 µM)

MIC (S. aureus ATCC 29213; [3]): 0.3 µg/mL (≈ 0.911 µM)
Molecule: Fc1ccc2[nH]c(-c3cc4ccc(Br)cc4[nH]3)cc2c1 [10e, 6′-Bromo-5-fluoro-1H,1′H-2,2′-biindole]

MIC (S. aureus ATCC 29213; [3]): > 64 µg/mL
Molecule: Brc1ccc2[nH]c(-c3cc4cc(Br)ccc4[nH]3)cc2c1 [10i, 5,5′-Bibromo-1H,1′H-2,2′-biindole]

Molecule: Brc1cc2cc(-c3cc4cc(Br)c(Br)cc4[nH]3)[nH]c2cc1Br [10l, 5,5′,6,6′-Tetrabromo-1H,1′H-2,2′-biindole]
MIC (S. aureus (ATCC29213); [2]): > 64 µg/mL
shift of MIC by verapamil (S. aureus (ATCC29213); absence vs presence of verapamil (200 mg/L)): at least fourfold
MIC (S. aureus ATCC 29213; [3]): > 64 µg/mL
MIC (S. aureus ATCC 29213; minimum concentration to give >98% inhibition of growth): > 64 µg/mL

Molecule: Brc1ccc2cc(-c3nc4ccccc4s3)[nH]c2c1 [22a, 2-(6-Bromo-1H-indol-2-yl)benzo[d]thiazole]
fold decrease in activity compared to 10a (MRSA PK): 5–8 fold

Molecule: Brc1ccc2cc(-c3cc4ccccc4o3)[nH]c2c1 [22b, 2-(Benzofuran-2-yl)-6-bromo-1H-indole]
fold decrease in activity compared to 10a (MRSA PK): 5–8 fold

Molecule: COc1cc(-c2cc3ccccc3[nH]2)ccc1-c1cc2ccc(Br)cc2[nH]1 [33e, 2-(4-(1H-Indol-2-yl)-2-methoxyphenyl)-6-bromo-1H-indole]
fold more potent than 33c (MRSA PK): 2–3 fold

Molecule: CN[C@H](CC(C)C)C(=O)N[C@H]1C(=O)N[C@@H](CC(N)=O)C(=O)N[C@H]2C(=O)N[C@H]3C(=O)N[C@H](C(=O)N[C@H](C(=O)O)c4cc(O)cc(O)c4-c4cc3ccc4O)[C@H](O)c3ccc(c(Cl)c3)Oc3cc2cc(c3O[C@@H]2O[C@H](CO)[C@@H](O)[C@H](O)[C@H]2O[C@H]2C[C@](C)(N)[C@H](O)[C@H](C)O2)Oc2ccc(cc2Cl)[C@H]1O [vancomycin, reference compound]
MIC (MRSA strain MW2 (USA400)): 2 µg/mL (≈ 1.38 µM)
MIC (S. aureus (ATCC29213); [3]): 2 µg/mL
MIC (S. aureus (ATCC29213); presence of verapamil (200 mg/L)): 2 µg/mL
